Laboratory results reported in ChEMBL document CHEMBL1649256, “Comparison of assessment of oxygen consumption, Etest, and CLSI M38-A2 broth microdilution methods for evaluation of the susceptibility of Aspergillus fumigatus to posaconazole” (2009).
Values after ≈ are worked out from the molar mass of the structure shown.

How the values were obtained:
Format in all cases: functional
Aspergillus fumigatus [1] = experiment: Antimicrobial activity against Aspergillus fumigatus isolate 31 by CLSI M38-A2 broth microdilution method
Method in brief: (§1)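 Reference broth microdilution per CLSI M38-A2. MIC read as absence of visible growth at 48 h. C. parapsilosis ATCC 22019 and C. krusei ATCC 6258 QC strains run in each test session.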

Aspergillus fumigatus [2] = experiment: Antimicrobial activity against Aspergillus fumigatus isolate 32 by CLSI M38-A2 broth microdilution method
Method in brief: (§2)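 CLSI M38-A2 broth microdilution with posaconazole. MIC taken as the lowest concentration with no visible growth at 48 h. C. parapsilosis ATCC 22019 and C. krusei ATCC 6258 were included as QC strains in every run.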

Aspergillus fumigatus [3] = experiment: Antimicrobial activity against Aspergillus fumigatus isolate 45 after 24 hrs by Etest; conditions: isolate 45, 24 h
Aspergillus fumigatus [4] = experiment: Antimicrobial activity against Aspergillus fumigatus isolate 15 after 24 hrs by Etest; conditions: isolate 15, 24 h
Method in brief: (§3)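 Posaconazole Etest strips placed on RPMI 1640 agar with 2% glucose, pH 7.0, and run per the strip maker's instructions. Incubation at 35°C, with the MIC read at 24 h and at 48 h.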

Aspergillus fumigatus [5] = experiment: Antimicrobial activity against Aspergillus fumigatus isolate 5 after 24 hrs by Etest; conditions: isolate 5, 24 h
Aspergillus fumigatus [6] = experiment: Antimicrobial activity against Aspergillus fumigatus isolate 8 by CLSI M38-A2 broth microdilution method
Aspergillus fumigatus [7] = experiment: Antimicrobial activity against Aspergillus fumigatus isolate 43 by oxygen consumption method
Aspergillus fumigatus [8] = experiment: Antimicrobial activity against Aspergillus fumigatus isolate 41 by CLSI M38-A2 broth microdilution method; method in brief: as §2
Aspergillus fumigatus [9] = experiment: Antimicrobial activity against Aspergillus fumigatus isolate 12 by oxygen consumption method
Method in brief: (§4)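 Conidial suspension in RPMI 1640 broth with posaconazole at 0.25 and 2 μg/ml. Tubes agitated 12 h at 37°C in a biological oxygen monitor. Available oxygen was monitored continuously, and the MIC was assigned from the oxygen quantification.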

Aspergillus fumigatus [10] = experiment: Antimicrobial activity against Aspergillus fumigatus isolate 15 by CLSI M38-A2 broth microdilution method
Method in brief: (§5)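 Posaconazole broth microdilution follows CLSI M38-A2. The MIC is the lowest concentration with no visible growth at 48 h. Candida parapsilosis ATCC 22019 and Candida krusei ATCC 6258 were included as QC strains in every run.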

Aspergillus fumigatus [11] = experiment: Antimicrobial activity against Aspergillus fumigatus isolate 26 after 48 hrs by Etest; conditions: isolate 26, 48 h
Method in brief: (§6)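 Etest strips on RPMI 1640 agar with 2% glucose, pH 7.0, run per manufacturer's instructions. Incubated at 35°C; MIC read at 48 h.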

Aspergillus fumigatus [12] = experiment: Antimicrobial activity against Aspergillus fumigatus isolate 23 after 24 hrs by Etest; conditions: isolate 23, 24 h
Method in brief: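 Etest strips on RPMI 1640 agar with 2% glucose, pH 7.0, run per manufacturer's instructions. Incubated at 35°C; MIC read at 24 h.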

Aspergillus fumigatus [13] = experiment: Antimicrobial activity against Aspergillus fumigatus isolate 4 by oxygen consumption method
Method in brief: (§7)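 Conidial suspension in RPMI 1640 broth, tested at two posaconazole levels (0.25 and 2 μg/ml). Agitated for 12 h at 37°C in a biological oxygen monitor. MIC derived from continuous monitoring and quantification of the available oxygen.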

Aspergillus fumigatus [14] = experiment: Antimicrobial activity against Aspergillus fumigatus isolate 3 after 48 hrs by Etest; conditions: isolate 3, 48 h; method in brief: as §6
Aspergillus fumigatus [15] = experiment: Antimicrobial activity against Aspergillus fumigatus isolate 24 by CLSI M38-A2 broth microdilution method; method in brief: as §1
Aspergillus fumigatus [16] = experiment: Antimicrobial activity against Aspergillus fumigatus isolate 44 by oxygen consumption method
Aspergillus fumigatus [17] = experiment: Antimicrobial activity against Aspergillus fumigatus isolate 2 by CLSI M38-A2 broth microdilution method; method in brief: as §5
Aspergillus fumigatus [18] = experiment: Antimicrobial activity against Aspergillus fumigatus isolate 8 after 48 hrs by Etest; conditions: isolate 8, 48 h
Aspergillus fumigatus [19] = experiment: Antimicrobial activity against Aspergillus fumigatus isolate 8 by oxygen consumption method
Aspergillus fumigatus [20] = experiment: Antimicrobial activity against Aspergillus fumigatus isolate 36 by CLSI M38-A2 broth microdilution method; method in brief: as §2
Aspergillus fumigatus [21] = experiment: Antimicrobial activity against Aspergillus fumigatus isolate 42 by oxygen consumption method; method in brief: as §7
Aspergillus fumigatus [22] = experiment: Antimicrobial activity against Aspergillus fumigatus isolate 44 after 48 hrs by Etest; conditions: isolate 44, 48 h
Aspergillus fumigatus [23] = experiment: Antimicrobial activity against Aspergillus fumigatus isolate 40 by CLSI M38-A2 broth microdilution method; method in brief: as §2
Aspergillus fumigatus [24] = experiment: Antimicrobial activity against Aspergillus fumigatus isolate 44 by CLSI M38-A2 broth microdilution method
Aspergillus fumigatus [25] = experiment: Antimicrobial activity against Aspergillus fumigatus isolate 48 after 48 hrs by Etest; conditions: isolate 48, 48 h
Aspergillus fumigatus [26] = experiment: Antimicrobial activity against Aspergillus fumigatus isolate 40 by oxygen consumption method; method in brief: as §7
Aspergillus fumigatus [27] = experiment: Antimicrobial activity against Aspergillus fumigatus isolate 9 by oxygen consumption method
Aspergillus fumigatus [28] = experiment: Antimicrobial activity against Aspergillus fumigatus isolate 21 after 48 hrs by Etest; conditions: isolate 21, 48 h; method in brief: as §6
Aspergillus fumigatus [29] = experiment: Antimicrobial activity against Aspergillus fumigatus isolate 2 by oxygen consumption method; method in brief: as §4
Aspergillus fumigatus [30] = experiment: Antimicrobial activity against Aspergillus fumigatus isolate 10 by CLSI M38-A2 broth microdilution method; method in brief: as §5
Aspergillus fumigatus [31] = experiment: Antimicrobial activity against Aspergillus fumigatus isolate 18 by CLSI M38-A2 broth microdilution method; method in brief: as §5
Aspergillus fumigatus [32] = experiment: Antimicrobial activity against Aspergillus fumigatus isolate 50 by CLSI M38-A2 broth microdilution method
Aspergillus fumigatus [33] = experiment: Antimicrobial activity against Aspergillus fumigatus isolate 2 after 24 hrs by Etest; conditions: isolate 2, 24 h; method in brief: as §3
Aspergillus fumigatus [34] = experiment: Antimicrobial activity against Aspergillus fumigatus isolate 5 by CLSI M38-A2 broth microdilution method
Aspergillus fumigatus [35] = experiment: Antimicrobial activity against Aspergillus fumigatus isolate 15 by oxygen consumption method; method in brief: as §4
Aspergillus fumigatus [36] = experiment: Antimicrobial activity against Aspergillus fumigatus isolate 1 after 48 hrs by Etest; conditions: isolate 1, 48 h; method in brief: as §3
Aspergillus fumigatus [37] = experiment: Antimicrobial activity against Aspergillus fumigatus isolate 19 after 24 hrs by Etest; conditions: isolate 19, 24 h; method in brief: as §3
Aspergillus fumigatus [38] = experiment: Antimicrobial activity against Aspergillus fumigatus isolate 14 after 24 hrs by Etest; conditions: isolate 14, 24 h; method in brief: as §3
Aspergillus fumigatus [39] = experiment: Antimicrobial activity against Aspergillus fumigatus isolate 48 by oxygen consumption method
Aspergillus fumigatus [40] = experiment: Antimicrobial activity against Aspergillus fumigatus isolate 17 after 48 hrs by Etest; conditions: isolate 17, 48 h; method in brief: as §3
Aspergillus fumigatus [41] = experiment: Antimicrobial activity against Aspergillus fumigatus isolate 7 after 24 hrs by Etest; conditions: isolate 7, 24 h
Aspergillus fumigatus [42] = experiment: Antimicrobial activity against Aspergillus fumigatus isolate 40 after 24 hrs by Etest; conditions: isolate 40, 24 h
Method in brief: (§8)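 Posaconazole Etest strips on RPMI 1640 agar with 2% glucose, pH 7.0, run per the strip maker's instructions. Incubated at 35°C. MIC read at 24 h and at 48 h, matching the time in each line.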

Aspergillus fumigatus [43] = experiment: Antimicrobial activity against Aspergillus fumigatus isolate 43 after 48 hrs by Etest; conditions: isolate 43, 48 h; method in brief: as §8
Aspergillus fumigatus [44] = experiment: Antimicrobial activity against Aspergillus fumigatus isolate 35 by CLSI M38-A2 broth microdilution method; method in brief: as §2
Aspergillus fumigatus [45] = experiment: Antimicrobial activity against Aspergillus fumigatus isolate 19 by oxygen consumption method; method in brief: as §4
Aspergillus fumigatus [46] = experiment: Antimicrobial activity against Aspergillus fumigatus isolate 47 by oxygen consumption method
Aspergillus fumigatus [47] = experiment: Antimicrobial activity against Aspergillus fumigatus isolate 46 after 48 hrs by Etest; conditions: isolate 46, 48 h

CC[C@@H]([C@H](C)O)n1ncn(-c2ccc(N3CCN(c4ccc(OC[C@@H]5CO[C@@](Cn6cncn6)(c6ccc(F)cc6F)C5)cc4)CC3)cc2)c1=O [POSACONAZOLE]
MIC (Aspergillus fumigatus [1]): 0.125 µg/mL (≈ 0.178 µM)
MIC (Aspergillus fumigatus [2]): 0.125 µg/mL (≈ 0.178 µM)
MIC (Aspergillus fumigatus [3]): 0.125 µg/mL (≈ 0.178 µM)
MIC (Aspergillus fumigatus [4]): 0.06 µg/mL (≈ 0.0856 µM)
MIC (Aspergillus fumigatus [5]): 4 µg/mL (≈ 5.71 µM)
MIC (Aspergillus fumigatus [6]): 0.125 µg/mL (≈ 0.178 µM)
MIC (Aspergillus fumigatus [7]): ≤ 0.25 µg/mL
MIC (Aspergillus fumigatus [8]): 0.06 µg/mL (≈ 0.0856 µM)
MIC (Aspergillus fumigatus [9]): ≤ 0.25 µg/mL
MIC (Aspergillus fumigatus [10]): 0.06 µg/mL (≈ 0.0856 µM)
MIC (Aspergillus fumigatus [11]): 0.25 µg/mL (≈ 0.357 µM)
MIC (Aspergillus fumigatus [12]): 0.25 µg/mL (≈ 0.357 µM)
MIC (Aspergillus fumigatus [13]): ≥ 0.5 µg/mL
MIC (Aspergillus fumigatus [14]): 2 µg/mL (≈ 2.85 µM)
MIC (Aspergillus fumigatus [15]): 0.125 µg/mL (≈ 0.178 µM)
MIC (Aspergillus fumigatus [16]): ≤ 0.25 µg/mL
MIC (Aspergillus fumigatus [17]): 0.5 µg/mL (≈ 0.713 µM)
MIC (Aspergillus fumigatus [18]): 0.25 µg/mL (≈ 0.357 µM)
MIC (Aspergillus fumigatus [19]): ≥ 0.5 µg/mL
MIC (Aspergillus fumigatus [20]): 0.125 µg/mL (≈ 0.178 µM)
MIC (Aspergillus fumigatus [21]): ≤ 0.25 µg/mL
MIC (Aspergillus fumigatus [22]): 0.06 µg/mL (≈ 0.0856 µM)
MIC (Aspergillus fumigatus [23]): 0.125 µg/mL (≈ 0.178 µM)
MIC (Aspergillus fumigatus [24]): 0.06 µg/mL (≈ 0.0856 µM)
MIC (Aspergillus fumigatus [25]): ≤ 0.03 µg/mL
MIC (Aspergillus fumigatus [26]): ≤ 0.25 µg/mL
MIC (Aspergillus fumigatus [27]): ≤ 0.25 µg/mL
MIC (Aspergillus fumigatus [28]): 0.25 µg/mL (≈ 0.357 µM)
MIC (Aspergillus fumigatus [29]): ≥ 0.5 µg/mL
MIC (Aspergillus fumigatus [30]): 0.25 µg/mL (≈ 0.357 µM)
MIC (Aspergillus fumigatus [31]): 0.125 µg/mL (≈ 0.178 µM)
MIC (Aspergillus fumigatus [32]): 0.125 µg/mL (≈ 0.178 µM)
MIC (Aspergillus fumigatus [33]): 0.5 µg/mL (≈ 0.713 µM)
MIC (Aspergillus fumigatus [34]): 1 µg/mL (≈ 1.43 µM)
MIC (Aspergillus fumigatus [35]): ≤ 0.25 µg/mL
MIC (Aspergillus fumigatus [36]): 8 µg/mL (≈ 11.4 µM)
MIC (Aspergillus fumigatus [37]): 0.125 µg/mL (≈ 0.178 µM)
MIC (Aspergillus fumigatus [38]): 0.25 µg/mL (≈ 0.357 µM)
MIC (Aspergillus fumigatus [39]): ≤ 0.25 µg/mL
MIC (Aspergillus fumigatus [40]): 0.25 µg/mL (≈ 0.357 µM)
MIC (Aspergillus fumigatus [41]): 0.25 µg/mL (≈ 0.357 µM)
MIC (Aspergillus fumigatus [42]): 0.125 µg/mL (≈ 0.178 µM)
MIC (Aspergillus fumigatus [43]): 0.06 µg/mL (≈ 0.0856 µM)
MIC (Aspergillus fumigatus [44]): 0.125 µg/mL (≈ 0.178 µM)
MIC (Aspergillus fumigatus [45]): ≥ 0.5 µg/mL
MIC (Aspergillus fumigatus [46]): ≤ 0.25 µg/mL
MIC (Aspergillus fumigatus [47]): 0.125 µg/mL (≈ 0.178 µM)
